# In the RNAGym collection of RNA variant scans (doi:10.1126/science.aae0568):
# Variants at the floor of the assay were thinned out.
# B1: tRNA (parent)
# chain: GUUCCGUUGGCGUAAUGGUAACGCGUCUCCCUCCUAAGGAGAAGACUGCGGGUUCGAGUCCCGUACGGAACG
# Variants of: B1
# Assay: yeast fitness relative to wild type (ratio to wild type); higher = fitter; tRNA-Arg(CCU), competitive growth, 37 C, YPD
# How it was run: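 Variants of the tRNA-Arg(CCU) gene, chemically synthesised with a 3% per-site mutation rate at 69 sites, were placed at the native genomic locus in Saccharomyces cerevisiae. The pooled strains were competed in YPD at 37°C for 24 hours in six parallel replicates. Gene amplicons from the start population and from each end population were read by 100-nucleotide paired-end sequencing. Darwinian fitness relative to wild type came from changes in genotype frequencies; genotypes needed ≥ 100 starting reads, and estimates < 0.5 were set to 0.5.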
row,Variant,yeast fitness
1,GUUCUGGUGGCGUCAUGGUAACGCGUCUGCCUCCUAAGGAGAAGACUGCGGGUUCGAGUCCCGUACGGAACG [C5U U7G A14C C29G],≤ 0.5
2,GUUCUGAUGGCGUAAUGGUAACGCGUCUCCCUUCUAAGGAGCAGACUGCGGGUUCGAGUCCCGCACGGAGCG [C5U U7A C33U A42C U64C A70G],≤ 0.5
3,GUUCUGUUGGCGUAAUGGUAACGCGUCUCCCUCCUAAGGAGAACACUGCGGGUCCGAGUCCCGUACGGAACG [C5U G44C U54C],0.637
4,GUUCUGUUGGCGUAAUGGUAACGCGUCUCCCUCCUAAGGAGAAAACUGCGGGUUCGAGUCCCGUACGAAACG [C5U G44A G68A],0.522
5,GUUCUGAUGGCGUAAUGGUAACGCGUCUCCCUCCUUAGGAGAAGACUGCGGGUUCGAGUCCCGUACGGAACG [C5U U7A A36U],≤ 0.5
6,GUUCUGCUGGCGUAAUGGUAACGCGUCUCCCUCCUAAAGAGAAGGCUACGGGUUCGAGUCCCGUACAGAACG [C5U U7C G38A A45G G48A G67A],≤ 0.5
7,GUUCUGUUGGCGUAAUGGUAACGCGUCUCCCUCCUAAGGAGAAGACUGCGGCUUCGAGUCCCGUACGGAACG [C5U G52C],0.622
8,GUUCUGCUGGCGUAAUGGUAACGCGUCUCGCUCCUAAGGAGCAGACUGCGGGUUCGAGUCCCGUACGGAACG [C5U U7C C30G A42C],0.565
9,GUUCUGUUGGCGUAAUGGUAACGCGUCUCCCUCCUAAGGAGAAGACUGCGGGUUCCAGUCCCGUUCGGAGCG [C5U G56C A65U A70G],≤ 0.5
10,GUUCUGUUGGCGUAAUGGUAACGCGUCUCCCUCCUAAGGAGAAGACUGCGGAUUCGAGUCCCGUGCGGAACG [C5U G52A A65G],0.598
11,GUUCUGUUGGCGUAAUGGUAACGCGUCUCCCUCCUAAGGAGAAGACUGCGGAUUCGAGUCCCGUUCGGAACG [C5U G52A A65U],≤ 0.5
12,GUUCUGUUGGCGUAAUGGUAACGCGUCUCCCUCCUAAGGAGAACACUGCGGGUUCGAGUCCCCUACGGAACG [C5U G44C G63C],0.686
13,GUUCUGUUGGCGUAAUGGUAACGCGUCUCCCUCCUAAGGAGAAGACUUCGGGUUCGAGUCCCGUACGGACCG [C5U G48U A70C],0.707
14,GUUCUGUUGGCGUAAUGGUAACGCGUCUCCCUCCUAAGGAGAAGACUGCGCGUUCGCGUCCCGUACGGAACG [C5U G51C A57C],≤ 0.5
15,GUUCUGUUGGCGUAAUGGUAACGCGUCUCCCUCCUAAGGAAAAGACUGUGGGUUCGAGUCCCGUGUGGAACG [C5U G41A C49U A65G C66U],≤ 0.5
16,GUUCUGUUGGCGUAAUGGUAACGCGUCUCCCUCCUAAGGAGAAGACUGCGCGCUCGAGUCCCGUACGGGACG [C5U G51C U53C A69G],≤ 0.5
17,GUUCUGUUGGCGUAAUGGUAACGCGUCUCCCUCCUAAGGAAAAGACUGCGGGUUCGAGUCCCGUACGGACCG [C5U G41A A70C],0.695
18,GUUCUGAUGGCGUAAUGUUAACGCGUCACCCUCCUAAGGAGAAGACUGCGGGUUCGAGUCCCGUACGGAACG [C5U U7A G18U U28A],≤ 0.5
19,GUUCUGUUGGCGUAAUGGUAACGCGUCUCCCUCCUAAGGAGAAGACUGCGGGUUCGAGUCCCGUACAGUACG [C5U G67A A69U],≤ 0.5

row,Variant,yeast fitness
1,GUUCUGUUGGCGUAAUGGUAACGCGUCUCCCUCCUAAGGAGAACACCGCGGGUUCGAGUCCCGUACGGAACG [C5U G44C U47C],0.807
2,GUUCUGCUGGCGUAAUGGUAACGCGUCUCCCUCCUAAGGAGAAGACUGCGGCUUCGUGUCCUGUAGGGAACG [C5U U7C G52C A57U C62U C66G],≤ 0.5
3,GUUCUGAUGGCGUAAUGGUAACGCGUCUCCCUCCUAAGCAGAAGACUGUGGGUUCGAGUCCCGUACGGAACG [C5U U7A G39C C49U],≤ 0.5
4,GUUCUGUUGGCGUAAUGGUAACGCGUCUCCCUCCUAAGGAGAAGACUGCGAGUUCGAGUCCCGUCCGGAACG [C5U G51A A65C],≤ 0.5
5,GUUCUGGUGGCGUAAUGGUAACGCGUCUCCCUCGUAAGGAGAAAACUGCGGGUUCGAGGCCCGUACGUAACG [C5U U7G C34G G44A U59G G68U],≤ 0.5
6,GUUCUGGUGGCGUAAUGGUAACGCGUCUCACUCCUAAGGAGAAGACUGCGGGUUCGAGUCCCGUACGGAACG [C5U U7G C30A],0.93
7,GUUCUGCUGGCGUAAUGGUAACGCGUCUCCCUCCUAAGGUGAAGACUGCGGGUUCGAGUCCCCUACGGAACG [C5U U7C A40U G63C],≤ 0.5
8,GUUCUGUUGGCGUAAUGGUAACGCGUCUCCCUCCUAAGGAGAAGACUGCAGGUUCGAGUCCCGUACGGAACG [C5U G50A],0.888
9,GUUCUGUUGGCGUAAUGGUAACGCGUCUCCCUCCUAAGGAGAAGACUGCGGGUUCGAGUCCCGUACAGAACG [C5U G67A],0.923
10,GUUCUGUUGGCGUAAUGGUAACGCGUCUCCCUCCUAAGGAGAAGACUGCGGGUUCGAGUCCCGUACUGAACG [C5U G67U],0.735
11,GUUCUGUUGGCGUAAUGGUAACGCGUCUCCCUCCUAAGGAGAAGACUGCGGGUUCGAGUCCCGUACCGAACG [C5U G67C],0.913
12,GUUCUGGUGGCGUAAUGGUAACGCGUCUCCCUCCUAAGGAGAAGGCUGCGGGUUCGAGUCCCGUACGGACCG [C5U U7G A45G A70C],≤ 0.5
13,GUUCUGCUGGCGUAUUGGUAACGCGUCUCCCUCCUAAGGUGAAGACUGCGGGUUCGAGACCCGUUCGAAACG [C5U U7C A15U A40U U59A A65U G68A],0.542
14,GUUCUGUUGGCGUAAUGGUAACGCGUCUCCCUCCUAAGGAGAAGACUGCGGGUUCAAGUCCCGUACGCUACG [C5U G56A G68C A69U],≤ 0.5
15,GUUCUGCUGACGUAAUGGUAACGCGUCUCCCUCAUAAGGAGAAGACUGCGGGUUCGAGUCCCAUACGGAACG [C5U U7C G10A C34A G63A],≤ 0.5
16,GUUCUGUUGGCGUAAUGGUAACGCGUCUCCCUCCUAAGGAGAAGACUGCGGGUUCGAGUCCCGUACGUAACG [C5U G68U],0.88
17,GUUCUGUUGGCGUAAUGGUAACGCGUCUCCCUCCUAAGGAGAAGACUGCGGGUUCGAGUCCCGUACGAAACG [C5U G68A],0.969
18,GUUCUGUUGGCGUAAUGGUAACGCGUCUCCCUCCUAAGGAGAAGACUGCGGGUUCGAGUCCCGUACGCAACG [C5U G68C],0.842
19,GUUCUGGUGGCGUAAUGGUAACGCGUCUCCCUCCUAAGGAGAAGACUGCGGGUUCGUGUCCCGUACGGAACG [C5U U7G A57U],≤ 0.5
